From ChEMBL document CHEMBL5661979, “Pharmacological inhibition of BMK1 suppresses tumor growth through promyelocytic leukemia protein” (Cancer Cell, 2010)
The source made the active and inactive calls. The calls are words filed in the database; no cut-off is given here.

Tests used:
[1] = biological target: T1, Serine/threonine-protein kinase A-Raf (Homo sapiens) (UniProt P10398); assay: Inhibition of ARAF in human HeLa cells lysate at 10 uM pre incubated for 15 mins followed by ATP acyl phosphate probe addition and measured after 10 mins by LC-MS/MS analysis relative to control; assay type: subcellular; conditions: time 25.0 min
T1 sequence (whole entry): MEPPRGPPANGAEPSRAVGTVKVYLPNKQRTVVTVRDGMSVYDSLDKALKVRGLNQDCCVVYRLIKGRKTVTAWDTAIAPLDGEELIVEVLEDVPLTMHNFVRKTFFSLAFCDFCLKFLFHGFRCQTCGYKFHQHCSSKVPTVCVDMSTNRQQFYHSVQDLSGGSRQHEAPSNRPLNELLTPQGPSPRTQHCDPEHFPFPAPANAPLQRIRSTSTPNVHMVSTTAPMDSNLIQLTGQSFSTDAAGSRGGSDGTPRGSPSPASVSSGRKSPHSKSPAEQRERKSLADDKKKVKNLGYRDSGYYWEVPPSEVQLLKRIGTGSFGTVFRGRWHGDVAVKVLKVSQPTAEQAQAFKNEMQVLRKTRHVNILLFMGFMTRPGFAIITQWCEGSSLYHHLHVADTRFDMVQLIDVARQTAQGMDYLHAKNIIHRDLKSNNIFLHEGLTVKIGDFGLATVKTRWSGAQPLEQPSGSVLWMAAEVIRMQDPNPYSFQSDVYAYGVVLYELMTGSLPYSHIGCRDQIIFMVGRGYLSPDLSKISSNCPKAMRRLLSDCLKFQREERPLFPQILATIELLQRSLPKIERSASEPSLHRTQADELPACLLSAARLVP
Procedure, shortened: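 KiNativ-type profiling in HeLa lysate (5 mg/mL total protein). Lysate preincubated 15 min with inhibitor at 50, 10, 2, 0.8 or 0 μM, then ATP or ADP acylphosphate probe added (5 μM final) for 10 min. Reaction stopped with urea and analysed by targeted MS, using up to four fragment ions per kinase peptide-probe conjugate. % inhibition calculated against untreated lysate. Duplicate reactions.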

[2] = biological target: Dual specificity protein kinase TTK (Homo sapiens) (UniProt P33981); assay: Inhibition of TTK (unknown origin) assessed as remaining activity at 10 uM by ATP-competition binding assay relative to control
Chain of Dual specificity protein kinase TTK (Homo sapiens) (P33981 whole entry): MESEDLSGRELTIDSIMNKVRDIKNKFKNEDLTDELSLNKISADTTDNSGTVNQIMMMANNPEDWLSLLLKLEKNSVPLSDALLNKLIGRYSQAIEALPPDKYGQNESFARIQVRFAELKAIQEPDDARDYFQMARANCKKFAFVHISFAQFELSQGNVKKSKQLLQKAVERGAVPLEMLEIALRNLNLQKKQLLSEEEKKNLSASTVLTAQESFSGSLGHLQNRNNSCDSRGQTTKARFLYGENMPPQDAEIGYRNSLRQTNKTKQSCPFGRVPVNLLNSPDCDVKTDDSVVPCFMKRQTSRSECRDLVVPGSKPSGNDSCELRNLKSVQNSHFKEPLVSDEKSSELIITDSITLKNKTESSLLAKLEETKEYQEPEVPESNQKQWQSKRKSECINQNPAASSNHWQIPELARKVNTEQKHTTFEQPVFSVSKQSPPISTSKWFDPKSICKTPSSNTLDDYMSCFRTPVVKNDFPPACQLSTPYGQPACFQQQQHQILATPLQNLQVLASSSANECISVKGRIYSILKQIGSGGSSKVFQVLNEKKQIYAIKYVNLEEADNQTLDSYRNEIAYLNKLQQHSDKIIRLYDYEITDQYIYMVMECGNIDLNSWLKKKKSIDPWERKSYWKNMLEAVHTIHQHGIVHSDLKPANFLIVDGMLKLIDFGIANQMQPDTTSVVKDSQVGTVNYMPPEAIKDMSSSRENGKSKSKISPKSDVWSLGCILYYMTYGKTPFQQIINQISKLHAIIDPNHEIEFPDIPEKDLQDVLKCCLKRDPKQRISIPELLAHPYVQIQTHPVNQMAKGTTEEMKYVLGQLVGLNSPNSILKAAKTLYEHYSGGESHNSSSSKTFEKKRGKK

[3] = biological target: Serine/threonine-protein kinase D2 (Homo sapiens, UniProt Q9BZL6); assay: Inhibition of PKD2 in human HeLa cells lysate pre incubated for 15 mins followed by ADP acyl phosphate probe addition and measured after 10 mins by LC-MS/MS analysis; assay type: subcellular
Chain of Serine/threonine-protein kinase D2 (Q9BZL6 whole entry): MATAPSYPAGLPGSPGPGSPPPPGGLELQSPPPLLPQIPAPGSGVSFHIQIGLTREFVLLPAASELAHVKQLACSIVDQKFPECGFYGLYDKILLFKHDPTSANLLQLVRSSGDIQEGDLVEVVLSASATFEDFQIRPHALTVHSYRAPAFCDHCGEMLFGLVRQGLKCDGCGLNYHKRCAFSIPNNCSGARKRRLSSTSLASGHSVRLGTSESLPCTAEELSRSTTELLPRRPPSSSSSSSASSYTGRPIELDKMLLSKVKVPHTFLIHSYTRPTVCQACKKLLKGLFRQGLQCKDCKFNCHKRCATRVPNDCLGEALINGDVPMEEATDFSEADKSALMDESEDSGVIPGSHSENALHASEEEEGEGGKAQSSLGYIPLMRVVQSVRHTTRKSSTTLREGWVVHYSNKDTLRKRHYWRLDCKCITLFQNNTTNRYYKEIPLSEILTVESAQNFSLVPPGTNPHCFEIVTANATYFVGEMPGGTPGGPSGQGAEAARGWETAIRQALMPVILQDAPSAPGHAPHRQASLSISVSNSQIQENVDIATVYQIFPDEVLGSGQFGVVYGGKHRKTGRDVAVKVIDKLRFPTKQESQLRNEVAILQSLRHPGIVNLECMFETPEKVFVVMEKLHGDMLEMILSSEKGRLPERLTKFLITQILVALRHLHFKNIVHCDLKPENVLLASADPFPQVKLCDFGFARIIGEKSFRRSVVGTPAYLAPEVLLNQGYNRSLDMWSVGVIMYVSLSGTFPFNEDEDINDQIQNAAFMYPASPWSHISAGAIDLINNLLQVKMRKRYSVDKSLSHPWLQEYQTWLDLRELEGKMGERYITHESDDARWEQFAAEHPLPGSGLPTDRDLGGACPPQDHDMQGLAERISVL

[4] = test system: Lewis lung carcinoma; assay: Antitumor activity against PML knock down mouse LL2 cells allografted in C57Bl/6 mouse assessed as reduction tumor growth at 50 mg/kg, ip administered on day 7 post implantation measured after 17 days; assay type: functional, organism-based; conditions: time 10.0 day
[5] = biological target: Phosphatidylinositol 4-kinase alpha (Homo sapiens, UniProt P42356); assay: Inhibition of PIK4CA in human HeLa cells lysate pre incubated for 15 mins followed by ATP acyl phosphate probe addition and measured after 10 mins by LC-MS/MS analysis; assay type: subcellular
Chain of Phosphatidylinositol 4-kinase alpha (P42356 whole entry): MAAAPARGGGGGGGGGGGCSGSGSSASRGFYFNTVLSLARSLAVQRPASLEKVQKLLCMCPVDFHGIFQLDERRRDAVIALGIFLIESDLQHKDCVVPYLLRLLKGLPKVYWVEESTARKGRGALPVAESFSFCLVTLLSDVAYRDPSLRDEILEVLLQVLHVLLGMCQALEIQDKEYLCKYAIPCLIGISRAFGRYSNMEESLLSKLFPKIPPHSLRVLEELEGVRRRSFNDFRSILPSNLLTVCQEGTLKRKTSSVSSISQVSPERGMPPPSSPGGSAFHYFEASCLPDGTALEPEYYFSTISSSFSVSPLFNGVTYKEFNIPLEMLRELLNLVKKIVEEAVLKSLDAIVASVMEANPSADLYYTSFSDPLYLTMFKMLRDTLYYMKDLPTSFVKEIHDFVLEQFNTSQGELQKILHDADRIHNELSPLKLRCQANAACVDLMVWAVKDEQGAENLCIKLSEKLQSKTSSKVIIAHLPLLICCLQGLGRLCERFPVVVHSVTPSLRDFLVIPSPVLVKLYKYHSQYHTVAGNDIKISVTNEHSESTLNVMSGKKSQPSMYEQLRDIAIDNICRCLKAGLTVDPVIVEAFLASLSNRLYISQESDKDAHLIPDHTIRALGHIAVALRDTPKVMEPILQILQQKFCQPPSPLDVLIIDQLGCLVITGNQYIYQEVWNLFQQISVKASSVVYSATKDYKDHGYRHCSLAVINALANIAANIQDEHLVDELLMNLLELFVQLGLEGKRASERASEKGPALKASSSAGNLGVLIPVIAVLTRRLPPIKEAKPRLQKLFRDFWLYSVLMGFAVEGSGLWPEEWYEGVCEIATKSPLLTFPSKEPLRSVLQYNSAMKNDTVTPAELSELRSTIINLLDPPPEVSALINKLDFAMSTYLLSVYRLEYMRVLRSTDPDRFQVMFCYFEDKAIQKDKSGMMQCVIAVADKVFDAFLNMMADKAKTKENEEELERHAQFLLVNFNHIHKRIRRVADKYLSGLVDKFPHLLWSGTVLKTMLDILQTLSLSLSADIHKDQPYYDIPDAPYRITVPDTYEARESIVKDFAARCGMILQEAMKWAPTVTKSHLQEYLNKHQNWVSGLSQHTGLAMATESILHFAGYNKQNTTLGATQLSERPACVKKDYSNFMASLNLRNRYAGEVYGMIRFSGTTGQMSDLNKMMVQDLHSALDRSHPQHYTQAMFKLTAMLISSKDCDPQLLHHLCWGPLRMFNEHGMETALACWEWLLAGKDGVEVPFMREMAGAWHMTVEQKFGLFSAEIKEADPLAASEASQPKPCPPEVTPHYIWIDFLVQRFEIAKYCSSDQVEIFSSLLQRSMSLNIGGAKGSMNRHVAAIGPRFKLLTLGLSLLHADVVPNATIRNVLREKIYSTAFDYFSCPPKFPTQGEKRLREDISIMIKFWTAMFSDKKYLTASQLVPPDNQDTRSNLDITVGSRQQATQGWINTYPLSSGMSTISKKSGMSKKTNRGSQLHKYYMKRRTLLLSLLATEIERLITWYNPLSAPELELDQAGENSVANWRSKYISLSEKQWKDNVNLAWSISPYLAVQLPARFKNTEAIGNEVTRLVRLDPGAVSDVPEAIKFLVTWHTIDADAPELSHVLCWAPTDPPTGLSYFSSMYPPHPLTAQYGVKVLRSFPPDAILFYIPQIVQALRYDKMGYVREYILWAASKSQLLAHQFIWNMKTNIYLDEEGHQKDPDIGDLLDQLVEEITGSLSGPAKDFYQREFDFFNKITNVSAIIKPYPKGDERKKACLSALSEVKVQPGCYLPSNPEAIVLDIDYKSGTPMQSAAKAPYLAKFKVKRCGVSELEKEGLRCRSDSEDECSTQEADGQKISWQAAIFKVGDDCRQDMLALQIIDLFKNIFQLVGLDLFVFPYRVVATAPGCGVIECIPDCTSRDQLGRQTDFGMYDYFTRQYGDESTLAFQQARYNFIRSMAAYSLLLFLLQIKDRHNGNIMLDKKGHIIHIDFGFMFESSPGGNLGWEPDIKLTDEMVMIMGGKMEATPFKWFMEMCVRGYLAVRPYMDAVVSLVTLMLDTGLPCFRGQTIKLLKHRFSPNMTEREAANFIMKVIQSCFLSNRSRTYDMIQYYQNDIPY

[6] = biological target: T2, Phosphatidylinositol 5-phosphate 4-kinase type-2 gamma (Homo sapiens) (UniProt Q8TBX8); assay: Inhibition of PIP5K2C LIP1 site in human HeLa cells lysate at 2 uM pre incubated for 15 mins followed by ATP acyl phosphate probe addition and measured after 10 mins by LC-MS/MS analysis relative to control; assay type: subcellular; conditions: time 25.0 min
T2 sequence (whole entry): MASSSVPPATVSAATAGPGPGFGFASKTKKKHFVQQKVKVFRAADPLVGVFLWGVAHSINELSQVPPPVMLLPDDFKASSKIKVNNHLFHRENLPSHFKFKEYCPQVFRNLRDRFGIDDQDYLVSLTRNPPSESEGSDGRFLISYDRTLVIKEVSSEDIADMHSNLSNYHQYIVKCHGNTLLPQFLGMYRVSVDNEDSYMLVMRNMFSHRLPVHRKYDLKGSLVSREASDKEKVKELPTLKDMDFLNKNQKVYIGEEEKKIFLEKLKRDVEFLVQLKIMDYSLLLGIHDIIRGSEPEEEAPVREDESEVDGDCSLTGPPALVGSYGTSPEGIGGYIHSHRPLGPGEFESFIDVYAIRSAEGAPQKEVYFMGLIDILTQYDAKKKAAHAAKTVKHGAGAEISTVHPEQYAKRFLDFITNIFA

[7] = biological target: T3, Serine/threonine-protein kinase Nek9 (Homo sapiens) (UniProt Q8TD19); assay: Inhibition of NEK9 in human HeLa cells lysate at 50 uM pre incubated for 15 mins followed by ATP acyl phosphate probe addition and measured after 10 mins by LC-MS/MS analysis relative to control; assay type: subcellular; conditions: time 25.0 min
T3 sequence (whole entry): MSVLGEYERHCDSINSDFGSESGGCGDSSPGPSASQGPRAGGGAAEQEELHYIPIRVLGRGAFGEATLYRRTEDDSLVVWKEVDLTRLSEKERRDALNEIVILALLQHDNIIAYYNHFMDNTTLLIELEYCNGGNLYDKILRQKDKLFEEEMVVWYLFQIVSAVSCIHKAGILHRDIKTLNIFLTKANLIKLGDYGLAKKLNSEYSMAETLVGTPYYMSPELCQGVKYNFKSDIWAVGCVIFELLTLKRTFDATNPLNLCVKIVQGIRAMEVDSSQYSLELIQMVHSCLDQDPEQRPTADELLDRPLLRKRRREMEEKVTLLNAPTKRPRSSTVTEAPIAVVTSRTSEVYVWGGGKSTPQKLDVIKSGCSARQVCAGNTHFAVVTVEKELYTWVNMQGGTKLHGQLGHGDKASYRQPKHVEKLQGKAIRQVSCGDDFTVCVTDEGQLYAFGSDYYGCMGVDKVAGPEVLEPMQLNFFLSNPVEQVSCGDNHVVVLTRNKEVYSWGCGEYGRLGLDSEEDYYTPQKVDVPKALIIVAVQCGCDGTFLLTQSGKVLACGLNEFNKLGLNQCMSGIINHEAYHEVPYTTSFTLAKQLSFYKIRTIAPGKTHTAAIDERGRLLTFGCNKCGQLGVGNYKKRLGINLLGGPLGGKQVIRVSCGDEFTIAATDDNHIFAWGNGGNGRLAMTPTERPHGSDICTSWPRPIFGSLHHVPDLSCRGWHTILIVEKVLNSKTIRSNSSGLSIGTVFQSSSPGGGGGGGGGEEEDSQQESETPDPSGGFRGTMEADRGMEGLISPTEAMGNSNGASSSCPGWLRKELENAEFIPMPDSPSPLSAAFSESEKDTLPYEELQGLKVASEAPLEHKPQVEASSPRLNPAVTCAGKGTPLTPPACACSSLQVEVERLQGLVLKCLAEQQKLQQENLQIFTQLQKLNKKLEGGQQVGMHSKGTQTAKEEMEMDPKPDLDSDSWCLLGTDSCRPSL

[8] = biological target: Interleukin-1 receptor-associated kinase 1 (Homo sapiens, UniProt P51617); assay: Inhibition of IRAK1 in human HeLa cells lysate pre incubated for 15 mins followed by ATP acyl phosphate probe addition and measured after 10 mins by LC-MS/MS analysis; assay type: subcellular
Chain of Interleukin-1 receptor-associated kinase 1 (P51617 whole entry): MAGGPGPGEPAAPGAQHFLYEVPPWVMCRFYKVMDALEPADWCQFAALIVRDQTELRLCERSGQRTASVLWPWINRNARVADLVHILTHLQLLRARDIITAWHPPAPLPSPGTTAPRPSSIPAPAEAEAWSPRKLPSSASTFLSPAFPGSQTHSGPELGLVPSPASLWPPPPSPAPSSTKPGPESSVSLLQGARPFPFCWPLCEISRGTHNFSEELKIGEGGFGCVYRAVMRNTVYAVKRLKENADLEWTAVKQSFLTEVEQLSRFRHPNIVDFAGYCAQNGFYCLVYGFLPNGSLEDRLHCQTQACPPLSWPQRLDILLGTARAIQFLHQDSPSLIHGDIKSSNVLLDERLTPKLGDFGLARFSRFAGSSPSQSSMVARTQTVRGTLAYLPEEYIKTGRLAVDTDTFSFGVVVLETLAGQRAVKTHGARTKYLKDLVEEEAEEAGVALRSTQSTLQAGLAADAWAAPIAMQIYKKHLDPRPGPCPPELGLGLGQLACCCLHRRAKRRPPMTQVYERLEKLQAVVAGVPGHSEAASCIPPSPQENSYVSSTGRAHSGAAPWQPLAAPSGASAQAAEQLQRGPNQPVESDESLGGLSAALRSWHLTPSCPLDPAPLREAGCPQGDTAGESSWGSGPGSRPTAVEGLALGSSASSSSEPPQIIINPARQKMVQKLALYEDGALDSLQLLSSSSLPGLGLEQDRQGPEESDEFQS

Compound: CCOc1cc(N2CCC(O)CC2)ccc1Nc1ncc2c(n1)N(C)c1ccccc1C(=O)N2C
- inhibition [1]: 11.2%
- Activity [2]: 19%
- IC50 [3]: > 50 µM
- Activity [4]: inactive
- IC50 [5]: 36 µM
- inhibition [6]: -3.7%
- inhibition [7]: -1.6%
- IC50 [8]: > 50 µM
